Screens deposited in PubChem BioAssay by several laboratories.
Most compounds without a hit are left out; they make up all but 2.9% or so of the library.
HTRA1 inh: HTRA1 serine protease inhibitors, primary screen, biochemical, fluorescence polarization, HTS. Q92743. recombinant HTRA1, FP-rhodamine activity-based probe. inhibition, % at 5.96 µM. 340,000 tested, 0.5% active; in the data active = inhibition above about 36%
ATG4B inh: ATG4B protease inhibitors, primary screen, biochemical, fluorescence, uHTS | Cysteine protease ATG4B (Homo sapiens), Q9Y4P1 | ATG4B cleavage of LC3-PLA2, NBD-HPC fluorescence, 1 h | inhibition, % at 8.33 µM | 340,000 tested, 0.51% active | AID 504462, 2011; in the data active = inhibition above about 40%
TCR CD3 inh: inhibitors of human TCR-CD3 interaction, primary screen, biochemical, fluorescence, TAMRA-labeled TCR probe; T-cell receptor (TCR); inhibition, % at 9.4 µM; 360,000 tested, 0.37% active; AID 651800, 2012; in the data active = inhibition above about 19%;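 note: recombinant mutant TCR 2C K166C tagged with TAMRA read by polarization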
mABHD4 FP: ABHD4 inhibitors, primary screen, biochemical, fluorescence polarization, mouse; (Lyso)-N-acylphosphatidylethanolamine lipase (Mus musculus), Q8VD66; purified mABHD4, FP-Rh probe fluorescence polarization; inhibition, % at 8.92 µM; 370,000 tested, 0.54% active;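 active = inhibition exceeding the mean over every tested compound plus 3 SD, cut at about 30% in these data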
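assay system = mABHD4 protein | compound dosing = single nominal dose of 8.92 µM, 0.89% DMSO final | read-out basis = percent inhibition of probe binding, normalized to plate controls | schedule = Enzyme–compound pre-incubation 45 min, then probe 60 min, both 25 °C | detection = fluorescence polarization, excitation 525 nm, emission 598 nm, BODIPY TMR filters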
SIAE inh: human SIAE inhibitors, primary screen, biochemical, fluorescence polarization, FP-Rh probe, 1536-well HTS. Sialate O-acetylesterase (Homo sapiens), Q9HAT2. SIAE FP-Rh probe binding. inhibition, % at 9.66 µM. 370,000 tested, 0.69% active. AID 1053197, 2014;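 active = inhibition above a cutoff: mean of compounds within the control limits plus 3 SD of those, cut at about 17% in these data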
Target sequence (Q9HAT2 whole entry, looked up): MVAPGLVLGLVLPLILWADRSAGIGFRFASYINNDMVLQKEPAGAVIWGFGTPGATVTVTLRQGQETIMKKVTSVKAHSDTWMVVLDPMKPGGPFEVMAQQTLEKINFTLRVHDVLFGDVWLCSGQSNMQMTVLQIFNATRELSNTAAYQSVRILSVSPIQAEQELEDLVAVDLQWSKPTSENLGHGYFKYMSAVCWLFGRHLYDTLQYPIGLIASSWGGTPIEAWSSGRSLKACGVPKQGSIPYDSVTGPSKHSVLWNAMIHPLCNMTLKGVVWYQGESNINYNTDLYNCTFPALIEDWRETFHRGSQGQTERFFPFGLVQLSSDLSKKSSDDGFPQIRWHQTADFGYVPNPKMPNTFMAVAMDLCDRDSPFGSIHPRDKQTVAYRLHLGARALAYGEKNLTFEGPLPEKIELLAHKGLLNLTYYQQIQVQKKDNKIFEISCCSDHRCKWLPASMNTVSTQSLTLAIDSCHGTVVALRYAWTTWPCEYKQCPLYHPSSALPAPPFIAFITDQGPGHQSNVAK
PRMT1 inh: PRMT1 methyltransferase inhibitors, primary screen, biochemical, fluorescence polarization; Protein arginine N-methyltransferase 1 (Homo sapiens), Q99873; recombinant PRMT1, activity-based probe fluorescence polarization; inhibition, % at 2.79 µM; 370,000 tested, 1.3% active;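 active = inhibition above about 21% made by adding two undisclosed values, limit read from the data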
ABHD4 confirm: ABHD4 inhibitors, retest, confirmation, biochemical, fluorescence polarization, mouse; inhibition, % at 8.92 µM; purified mABHD4, FP-Rh probe fluorescence polarization; 1,800 tested, 55% active; shares compounds with mABHD4 FP;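 active = mean inhibition across replicates above the hit cutoff set in the primary screen, cut at about 30% in these data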
Of the large screens only hits and unclear results are named; the others gave an inactive call (follow-up assays come after a bar, where shown).

Cc1ccc(Nc2cc(C)c3c(O)cccc3n2)cc1C	mABHD4 FP 44, SIAE inh 18 | ABHD4 confirm 51
Cc1cc(NC(=O)Cc2c(C)[nH]c3ccccc23)ccc1Oc1cccnc1	none (no result: HTRA1 inh, ATG4B inh)
O=C(Nc1cccc(Cl)c1)c1ccccc1	none
CC(=O)C1CCC2C3CC=C4CC(SC(=N)N)CCC4(C)C3CCC12C (configuration not stated)	mABHD4 FP 46 | ABHD4 confirm 38
CC(C)c1ccc[n+](-c2nc([O-])sc2C=O)c1	none (no result: HTRA1 inh)
O=C(O)c1cccc(NN=C2c3ccccc3-c3ccccc32)c1	mABHD4 FP 56 | ABHD4 confirm 49
c1ccc(-c2nnc3n2N=C(c2ccc4ccccc4c2)CS3)cc1	none (no result: HTRA1 inh, ATG4B inh, TCR CD3 inh)
COc1cccc(-c2nc(NCC3CCCO3)c3ccccc3n2)c1O (configuration not stated)	mABHD4 FP 33 | ABHD4 confirm 34
CC(=O)O[C@@H]1C=C[C@@H](C#Cc2ccc(C(C)(C)C)cc2)O[C@@H]1COC(=O)NCc1ccccc1	none (no result: HTRA1 inh, ATG4B inh)
COC(=O)C1=C(C)N(Cc2cccc(C(F)(F)F)c2)C(=NCc2ccc(OC)cc2)NC1c1cccc(C(F)(F)F)c1 (configuration not stated)	mABHD4 FP 31.4 (no result: HTRA1 inh, ATG4B inh) | ABHD4 confirm 40.8
CCCCOc1ccc(CN2CCCCC2)cc1	none
Cc1cc(O)ccc1N/C=C/c1onc(C)c1[N+](=O)[O-]	mABHD4 FP 56, PRMT1 inh 33 | ABHD4 confirm inactive
CCCCCCCCCCOC(=O)Cn1c(COc2ccc(Cl)cc2)[n+](C)c2ccccc21	mABHD4 FP 35.2 | ABHD4 confirm 54.7
Cc1ccc2c(c1)N(CCCC(=O)NCc1cccs1)C(=O)CO2	none (no result: HTRA1 inh, ATG4B inh, TCR CD3 inh)
O=S1(=O)c2ccc(N3CCC[C@@H]3CO)cc2O[C@@H]2CCN1C2	none (no result: HTRA1 inh, ATG4B inh, TCR CD3 inh)
Cc1ccc(O)c(/C=N/NC(=O)c2[nH]ncc2Br)c1	none
NC(=O)N/N=C1\c2ccccc2-c2c(C(N)=O)cccc21	none
CC(=O)Nc1ccc(Nc2nc3ccccc3nc2NS(=O)(=O)c2ccc(Cl)c([N+](=O)[O-])c2)cc1	mABHD4 FP 49.2 | ABHD4 confirm 67.7
Cc1n[nH]c(C)c1S(=O)(=O)NCCc1ccccc1	none (no result: HTRA1 inh, ATG4B inh, TCR CD3 inh)
COC(=O)C[C@@H]1CC[C@H]2[C@@H](COc3ccc(NC(=O)Nc4ccccc4)cc3C(=O)N2C)O1	none (no result: HTRA1 inh, ATG4B inh, TCR CD3 inh)
O=S(=O)(Nn1c(O)c(C=C2N=c3ccccc3=N2)sc1=S)c1ccccc1	none
N=C1c2c(cc(=O)n3c2[nH]c2ccccc23)CN1CCN1CCOCC1	mABHD4 FP 30.8 | ABHD4 confirm inactive
COC(=O)[C@]12C[C@H](CC(=O)N3CCCCC3)C(=O)N(CCc3ccc(OC)c(OC)c3)C1=C[C@H](C1CCCC1)O[C@@H]2C	none (no result: HTRA1 inh, ATG4B inh, TCR CD3 inh)
COc1cccc(CNc2cccc3cccnc23)c1O	mABHD4 FP 34 | ABHD4 confirm inactive
CC(=O)c1c(C)[nH]c(C(=O)Nc2cccc(C#N)c2)c1C	none
COc1cc(/C=N/Nc2cccc3cccnc23)cc(OC)c1O	mABHD4 FP 32 | ABHD4 confirm 33
Cc1cc(NC(=O)CN2CCN(S(=O)(=O)c3ccc(Cl)cc3)CC2)no1	none
COc1ccc(CC(=O)OCC(=O)Nc2ccc3[nH]c(=O)[nH]c3c2)cc1	none
CCOc1ccc(N2C(=O)C(Cl)=C(Nc3ccccc3O)C2=O)cc1	mABHD4 FP 34, PRMT1 inh 22 | ABHD4 confirm inactive
C/C(=N\Nc1nc2ccccc2s1)c1ccc(Br)s1	mABHD4 FP 32.7 | ABHD4 confirm inactive
O=C(O)c1ccc(NCCC2=CCCCC2)c([N+](=O)[O-])c1	mABHD4 FP 41.3 | ABHD4 confirm 45.5
NCCOc1ccc(C23CC4CC(CC(C4)C2)C3)cc1	mABHD4 FP 32 | ABHD4 confirm 37
Oc1cc2c(cc1O)C1c3ccc(O)c(O)c3OCC1(O)C2 (configuration not stated)	TCR CD3 inh 132, mABHD4 FP 30, PRMT1 inh 55 | ABHD4 confirm inactive
NC(=O)c1sc2nc(-c3cccnc3)ccc2c1N	none (no result: HTRA1 inh)
CCCCCCCCCCOC(=O)Cn1c(COc2ccccc2)[n+](C)c2ccccc21	mABHD4 FP 30.4 | ABHD4 confirm 33.1
OCC[C@H]1C[C@@H](O)[C@H](O)[C@]2(OCCc3ccccc32)O1	mABHD4 FP 35 | ABHD4 confirm inactive
N#CC(=C1C=CC(=NO)C(Cl)=C1)c1ccccc1	none (no result: HTRA1 inh, ATG4B inh)
COCCN1C(=O)C2=C(C1=O)C1N(C)c3ccccc3[C@@]13C[C@@H](CO)N(C(=O)CCC(=O)OC)C3=N2 (some centres not stated)	none (no result: HTRA1 inh, ATG4B inh, TCR CD3 inh)
COc1ccc(N=C(N)NC(=O)OCc2ccccc2)cc1	none (no result: HTRA1 inh, ATG4B inh, TCR CD3 inh)
Cc1sc2ncnc(SCC(=O)N3CCN(C(=O)c4ccco4)CC3)c2c1C	none (no result: TCR CD3 inh, mABHD4 FP, SIAE inh, PRMT1 inh)
OC(CNCCC1C=Nc2ccccc21)Cn1c2ccc(Cl)cc2c2cc(Cl)ccc21 (configuration not stated)	mABHD4 FP 34, SIAE inh 27 | ABHD4 confirm 44
C[C@H](O)[C@@H]1CN2CCc3ccc(N4CCOCC4)cc3[C@@H]2C[C@@H]1N(C)C(=O)c1ccccc1F	none (no result: HTRA1 inh, ATG4B inh, TCR CD3 inh)
Cc1ccc(C)c2nc3sc(C(=O)N4CCOCC4)c(N)c3cc12	none
COC(=O)C1=C(C)N(Cc2cccc(C(F)(F)F)c2)C(=NCc2ccc3c(c2)OCO3)NC1c1ccc(F)cc1 (configuration not stated)	mABHD4 FP 44.5 (no result: HTRA1 inh, ATG4B inh) | ABHD4 confirm 29.7
S=C(NCc1ccco1)Nc1ccc(Br)cn1	none
CC(C)(C)c1ccc(Cn2cnc(-c3ccc([N+](=O)[O-])cc3)c2)cc1	none
COc1ccc(CCNc2ccc(C(=O)O)cc2[N+](=O)[O-])cc1OC	mABHD4 FP 45.1 | ABHD4 confirm 43.2
Cc1ccc2occ(C3NC(C(=O)O)CS3)c(=O)c2c1 (configuration not stated)	none
CCOC(=O)Cc1csc(NC(=O)c2sc3nc4ccc(C)cc4cc3c2N)n1	mABHD4 FP 36 | ABHD4 confirm inactive
